High-throughput results deposited in PubChem BioAssay by several laboratories.
TLR4-MyD88 BLA – TLR4-MyD88 interaction inhibition in cells | O00206+Q99836 | HeLa CL3-4 TLR4/MyD88 BLA complementation, FRET ratio | inhibition, % at 8.4 µM | hit rate 0.18% among 200,000 | AID 861; in the data active means inhibition above about 25%;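 further: 0% = vehicle and 100% = reference inhibitor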
TLR9-MyD88 block – blocks human TLR9 binding to MyD88; CHO BLA complementation TLR9-MyD88, CCF4 FRET ratio; inhibition, % at 4.98 µM; hit rate 0.21% among 340,000; AID 504734;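 active means inhibition above the mean over all tested compounds plus 3 SD, cut at about 21% in these data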;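 further: 0% = DMSO only wells and 100% = clavulanate BLA inhibitor control wells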
NOD2 RIPK2 PPI – blocks binding of human NOD2 to RIPK2; hit rate 0.38% among 360,000; CHO BLA complementation NOD2-RIPK2, CCF4 ratio; O43353; inhibition, % at 4.98 µM; in the data active means inhibition above about 21%;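 further: 0% = vehicle only and 100% = reference blocker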
Target sequence (O43353 whole entry, looked up): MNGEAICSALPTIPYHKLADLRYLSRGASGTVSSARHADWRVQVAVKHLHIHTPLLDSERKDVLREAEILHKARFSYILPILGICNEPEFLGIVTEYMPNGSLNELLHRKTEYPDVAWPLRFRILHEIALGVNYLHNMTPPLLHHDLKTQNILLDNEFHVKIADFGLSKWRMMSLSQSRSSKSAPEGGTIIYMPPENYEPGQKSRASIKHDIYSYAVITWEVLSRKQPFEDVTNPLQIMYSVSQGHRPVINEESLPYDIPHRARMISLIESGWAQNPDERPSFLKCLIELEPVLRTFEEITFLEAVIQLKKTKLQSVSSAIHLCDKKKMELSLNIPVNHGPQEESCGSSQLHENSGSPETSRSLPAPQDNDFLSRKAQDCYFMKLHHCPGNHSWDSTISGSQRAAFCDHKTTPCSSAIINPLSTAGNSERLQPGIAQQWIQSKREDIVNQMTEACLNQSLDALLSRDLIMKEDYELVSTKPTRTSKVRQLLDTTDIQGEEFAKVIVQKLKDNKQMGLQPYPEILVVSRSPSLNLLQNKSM
CHOP UPR activ – apoptotic UPR (CHOP) activation | CHO-CHOP luciferase reporter, luminescence; percent of tunicamycin response over DMSO baseline | activation, % at 10 µM | hit rate 0.34% among 330,000;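 active means at 10 µM dose, activation of 40% or more, normalized to positive control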;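 further: 100% = tunicamycin at 10 µg/mL and 0% = DMSO alone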
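measured by = luciferase luminescence | assay system = CHO-CHOP cells, stable luciferase reporter of PERK-eIF2a-CHOP signalling | amount = 500 reporter cells seeded per well | timing = 6 h compound exposure at 37 °C after overnight seeding | controls = positive tunicamycin 10 µg/mL, negative DMSO alone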
UPR XBP1 act – activators of adaptive arm of unfolded protein response (XBP1) | CHO-XBP1 luciferase reporter, IRE1-XBP1 UPR activation, luminescence; percent of tunicamycin response, DMSO as zero | activation, % at 20 µM | hit rate 0.33% among 330,000 | AID 463104;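 active means versus positive control, 20 µM dose yields 30% or more activation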;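 further: 100% = tunicamycin at 10 µg/mL and 0% = DMSO only wells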
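Signal: luciferase luminescence; Assay system: CHO-XBP1 luciferase reporter cells; Amount: one thousand reporter cells per well; Dosing: 20 µM single concentration, DMSO 1%; Benchmarks: high control tunicamycin 10 µg/mL final, low control DMSO vehicle only; Schedule: 6 h compound exposure at 37 °C, 5% CO2; Evaluation: percent activation relative to tunicamycin reference.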
CHOP inh – blocks CHOP induction under ER stress; CHO-K1 CHOP-promoter luciferase, tunicamycin-induced, 15-18 h; inhibition, % at 10 µM; hit rate 3.8% among 220,000; AID 2732;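 active means compounds that reduced the stress-induced luciferase reporter signal by more than about 70% of percent inhibition, limit read from the data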;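 further: 0% = tunicamycin plus vehicle and 100% = wells without tunicamycin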
CHOP UPR conf – confirmation of apoptotic unfolded protein response (CHOP) activators; shares compounds with CHOP UPR activ; CHO-CHOP cells, CHOP-luciferase reporter luminescence; percent of tunicamycin response, DMSO as zero; activation, % at 10 µM; hit rate 64% among 1,000; AID 463112; in the data active means activation above about 33%;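 further: 0% = DMSO wells and 100% = tunicamycin 10 µg/mL wells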
UPR XBP1 confirm – confirmation of adaptive unfolded protein response (XBP1) activators | shares compounds with UPR XBP1 act | CHO-XBP1 IRE1-XBP1 luciferase reporter, luminescence | activation, % at 20 µM | hit rate 63% among 1,000;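 active means reporter signal at least 30% of the positive control's activation in two or more of four replicate wells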;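 further: plate controls were DMSO negative control for no effect and tunicamycin 10 µg/mL positive control for full effect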
Active calls of the source: *; . = no result given. Shown is part of a subset that was picked to be rich in hits.

SMILES	TLR4-MyD88 BLA	TLR9-MyD88 block	NOD2 RIPK2 PPI	CHOP UPR activ	UPR XBP1 act	CHOP inh	CHOP UPR conf	UPR XBP1 confirm
CN1C(c2ccccc2)CC(=NO)CC1c1ccccc1 (configuration not stated)	.	-1	2	-1	-3	.	.	.
C/C(=N\Nc1ncnc2sc(C)c(C)c12)c1ccccn1	.	-10	-7	97*	97*	.	88*	122*
O=C1c2ccccc2C(=O)N1/N=C/c1ccc(O)c(O)c1	-10	6	3	54*	72*	70*	18	37*
CC(C)c1cccc(-c2ccc3c(c2)S(=O)(=O)c2cccc(C(=O)NCc4ccccc4Cl)c2C3=O)c1	.	3	-6	49*	99*	.	34*	109*
CC(=O)Oc1ccccc1Cn1c(C)c(C(=O)NCc2cccc(Cl)c2)sc1=O	.	.	-2	.	.	.	.	.
CC(=O)c1cccc(N=Cc2c(O)c3ccccc3oc2=O)c1	.	-5	-8	159*	147*	.	35*	93*
COc1cc(S(=O)(=O)n2ccc(C)n2)c(C)cc1C	.	9	12	.	.	.	.	.
CCC(=O)NC(=S)Nc1ccc(S(=O)(=O)NC(C)=O)cc1	-8	-2	-4	-2	-2	-1	.	.
Cc1noc(C(=O)NCc2ccccc2)c1Cl	-1	-27	5	1	1	24	.	.
CS(=O)(=O)c1ccc(-c2csc(C(O)c3cccc(Cl)c3)n2)cc1 (configuration not stated)	.	.	-5	.	.	.	.	.
CCOC(=O)N1CCN(S(=O)(=O)c2ccc(C(=O)Nc3nc4c(s3)CC(C)CC4)cc2)CC1 (configuration not stated)	-7	-7	-12	64*	62*	93*	96*	116*
COc1cccc(-c2c(-c3cc(OC)cc(OC)c3)n(C)c3ccc(-c4cnc(N5CCOCC5)nc4)cc23)c1	.	-5	3	104*	124*	.	28	93*
CCOc1ccccc1NC(=O)C1CCCN(S(=O)(=O)c2ccc3c(c2)CCCN3C(C)=O)C1 (configuration not stated)	.	-17	-11	.	.	.	.	.
CCOC(=O)c1cnc(Nc2nc3ccccc3o2)nc1CSC(=S)N(CC)CC	-4	-1	0	127*	33*	-90	122*	21
COc1ccc2nc(/C(C#N)=C\c3ccc(Oc4ccc([N+](=O)[O-])cn4)cc3)[nH]c2c1	0	6	13	98*	182*	71*	24	37*
COc1cccc(Oc2cn[nH]c2-c2ccc(O)cc2O)c1	2	-7	-4	1	-2	.	.	.
Cc1ccc(C)c(OCc2nc(-c3cccnc3)no2)c1	13	-9	3	3	3	-6	.	.
COc1ccc(-c2cc3ccccc3oc2=O)cc1NC(=S)NC(=O)c1ccc2c(c1)OCCO2	-5	-5	0	87*	198*	-13	55*	.
CCOC(=O)c1cnc(-n2nc(C)cc2C)nc1Nc1ccc(N(C)C)cc1	-6	2	-6	73*	36*	-111	35*	.
N=c1c(-c2nc3ccccc3[nH]2)cc(C(=O)c2ccco2)nn1-c1ccccc1	-8	4	-7	153*	33*	-123	148*	28
O=C(NN1C(=O)/C(=C/c2ccc(O)c(O)c2)SC1=S)c1ccccc1	.	-4	3	43*	59*	.	2	57*
COc1ccc(-c2ccc(C(=O)Nc3cc(OC)c(OC)c(OC)c3)c3occc23)c(C)c1	.	.	-8	.	.	.	.	.
O=C(c1ccco1)N1CCN(C2CN(CCc3ccccc3)S(=O)(=O)C2)CC1 (configuration not stated)	.	.	-9	.	.	.	.	.
Brc1ccc(-c2ccc(/C=N/Nc3nncc(-c4ccccc4)n3)o2)cc1	-15	-8	-3	59*	91*	50	62*	128*
COc1cc(CSc2nc(-c3ccccc3)cc(=O)[nH]2)cc(OC)c1	.	0	-5	2	-2	.	.	.
SMILES	TLR4-MyD88 BLA	TLR9-MyD88 block	NOD2 RIPK2 PPI	CHOP UPR activ	UPR XBP1 act	CHOP inh	CHOP UPR conf	UPR XBP1 confirm
CCOc1ccccc1-n1c(SCC(=O)Nc2ccc(CC)cc2)nc2n[nH]c(C)c2c1=N	-13	.	.	181*	246*	96*	107*	233*
OCCCn1c(C2CCCN2c2nc(-c3ccc(Cl)cc3)cs2)nc2cc(Cl)c(N3CCCCC3)cc21 (configuration not stated)	.	1	10	88*	122*	.	24	198*
N#C/C(=C\c1cn(Cc2ccccc2)c2ccccc12)C(=O)NCc1ccco1	2	-5	-2	2	-1	56	.	.
O=C(O)CC1CCC(=C(Cl)Cl)C1 (configuration not stated)	4	6	-5	46*	-6	79*	65*	.
Cn1c(SCc2cccc(Br)c2)nnc1-c1ccncc1	.	9	-9	1	1	.	.	.
CCC(=O)OCCNc1cc(SCCC(=O)OC)c2nonc2c1[N+](=O)[O-]	-2	-5	-9	0	-2	10	.	.
O=C(O)c1c(-c2ccc(Cl)cc2)cn2ccccc12	-8	-5	-9	4	-2	-15	.	.
Fc1cccc(Cc2noc(CN3CCCCC3c3ccccn3)n2)c1 (configuration not stated)	1	6	-3	0	0	11	.	.
Cc1cc(C)nc(SCc2ccc(C(=O)N/N=C/c3cccc(O)c3O)cc2)n1	12	11	12	140*	53*	-5	77*	52*
COc1ccc(N=c2oc3c(OC)cccc3cc2C(=O)NCc2ccco2)c(OC)c1	4	-5	2	172*	74*	89*	101*	22
OC(Cc1ccncc1)c1ccccc1Cl (configuration not stated)	.	2	-4	.	.	.	.	.
COc1ccc(S(=O)(=O)n2cnc3cc(C)c(C)cc32)cc1	4	-1	-12	-2	-2	59	.	.
O=C(Nc1cccc(Oc2ccccc2)c1)c1ccc(-n2cncn2)c2ccoc12	.	.	-3	.	.	.	.	.
COc1ccc(Cn2c(SCc3ccc(C)cc3)nc3cc(OC)c(OC)cc3c2=N)cc1Cl	-5	3	5	88*	32*	72*	39*	7
O=C(NCc1ccccc1Br)c1cccc2c1C(=O)c1ccc(-c3ccc(OC(F)(F)F)cc3)cc1S2(=O)=O	.	-4	-12	98*	115*	.	88*	86*
Nc1cccc(-c2nc3cc(S(=O)(=O)c4ccc5oc(-c6cccc(N)c6)nc5c4)ccc3o2)c1	15	7	-8	57*	50*	11	78*	92*
CNc1ncnc2c1ncn2[C@H]1CN(Cc2cccc3ccccc23)C[C@@H](CO)O1	.	.	0	.	.	.	.	.
COc1ccc(NC(=O)NC(=O)c2cc(OCC(F)(F)F)ccc2OCC(F)(F)F)cc1	.	-6	0	0	4	30	.	.
